The results in this text go back to ChEMBL document CHEMBL3576795, “Neolignans and other metabolites from Ocotea cymosa from the Madagascar rain forest and their biological activities” (J Nat Prod, 2015).

The test system of assay [1] is A2780. The experiment in a line: Antiproliferative against human A2780 cells after 2 days by AlamarBlue assay. It counts as functional, cell-based. (In general: Alamar Blue is a resazurin reagent that responds to reducing activity.)
For assay [2], the system named is Plasmodium falciparum. The experiment in a line: Antiplasmodium activity against Plasmodium falciparum Dd2. It counts as functional, organism-based. An outline of the steps: (§1)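 Dd2 ring-stage cultures at 1% hematocrit and 1% parasitaemia were grown for 72 h at 37°C in 5.05% CO2/4.93% O2/90.2% N2 with increasing drug concentrations. Viability was read by SYBR Green I DNA quantitation in lysis buffer. IC50 was obtained by nonlinear regression and averaged over three independent runs, each in duplicate, ± S.E.M.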

The test system of assay [3] is Plasmodium falciparum. The experiment in a line: Antiplasmodium activity against chloroquine-resistant intraerythrocytic stage of Plasmodium falciparum Dd2 assessed as parasite growth inhibition after 72 hrs by SYBR Green I staining-based assay. It counts as functional, organism-based. Conditions: Dd2, 72 h. The gist of the method:
as §1

For assay [4], the system named is Aedes aegypti. The experiment in a line: Insecticidal activity against Aedes aegypti assessed as mortality at 4 mg/ml after 3 days. Conditions: 72 h. It counts as functional. An outline of the steps: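 A DMSO master stock of 4000 ppm was diluted with 90:10 water:acetone and robotically dispensed into six replicate plates. Plates were infested with about 1-day-old Aedes aegypti larvae hatched overnight in water with liver powder. They were covered to limit drying, held at room temperature for 3 days, and each well was scored for mortality.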

Assay [5] has as its system Plasmodium falciparum. The experiment in a line: Antiplasmodium activity against chloroquine-resistant Plasmodium falciparum Dd2 infected in human RBC assessed as parasite growth inhibition after 42 hrs by microculture radioisotope technique. Format: functional, organism-based. Conditions: Dd2, 42 h.
For assay [6], the system named is Plasmodium falciparum. The assay is described as follows: Antiplasmodium activity against chloroquine-sensitive Plasmodium falciparum PoW infected in human RBC assessed as parasite growth inhibition after 42 hrs by microculture radioisotope technique. Format: functional, organism-based.

SMILES strings stand for the structures. The source made the active and inactive calls. The rule behind the calls is not given here. Bounds are passed on as bounds.

Broadly, the IC50 is the point on the concentration scale where inhibition reaches its midpoint. On to `C=CCC1(C(C)Cc2cc(OC)c(O)c(OC)c2)C=C2OCOC2=CC1=O` (stereo not drawn), for which the inhibition result in assay [1] is “inactive”. Besides, in assay [2], the half-maximal inhibitory concentration (IC50) was determined as 42.1 µM.

For `C[C@@H]1CC[C@H]2[C@@H](C)C(=O)O[C@@H]3O[C@@]4(C)CC[C@@H]1[C@]32OO4` [ARTEMISININ], the IC50 in assay [3] came out at 0.00082 µM.

`C=CCC1(C(C)Cc2cc(OC)c(OC)c(OC)c2)C=C2OCOC2=CC1=O` (stereo not drawn): the inhibition result in assay [1] is “inactive”.

The term mortality denotes the share of the test organisms that died. Regarding `C=CCc1cc2c(c3c1O[C@H](c1cc(OC)c(OC)c(OC)c1)[C@H]3C)OCO2` (relative stereo), the mortality at 4000 µg/mL in assay [4] was at least 80%. The IC50 was 0.45 µM in assay [3] and 4.7 µM in assay [2]. Further, the inhibition entry in assay [1] was “inactive”.

With `C=CCc1cc2c(c3c1O[C@H](c1ccc4c(c1)OCO4)[C@H]3C)OCO2`, the inhibition result in assay [1] was “inactive”.

Turning to `C=CC[C@]12C[C@@]3(OCOC3=CC1=O)[C@H](C)[C@@H]2c1cc(OC)c(OC)c(OC)c1`, the IC50 is 7.7 µM in assay [3] and 40.5 µM in assay [2]. The inhibition result in assay [1] was “inactive”.

As for `C/C=C/c1cc(OC)c(OC(C)Cc2cc(OC)c(OC)c(OC)c2)c(OC)c1` (stereo not drawn), the IC50 in assay [5] turned out to be 14.9 µM; in assay [6], 12.4 µM.

Regarding `C=CC[C@@]12C[C@]3(OCOC3=CC1=O)[C@@H](C)[C@@H]2c1ccc2c(c1)OCO2`, the mortality at 4000 µg/mL in assay [4] was at least 80%. The IC50 in assay [3] was 14.6 µM. Besides, the inhibition entry in assay [1] was “inactive”.

Consider `C=CCC1(C(C)Cc2ccc(OC)c(OC)c2)C=C2OCOC2=CC1=O` (stereo not drawn), for which the inhibition result in assay [1] is “inactive”.

With `C=CC[C@]12C[C@@]3(OCOC3=CC1=O)[C@H](C)[C@@H]2c1cc(OC)c2c(c1)OCO2`, in assay [3], the IC50 is 4.1 µM. In assay [1], the inhibition result is “inactive”.

As for `C=CCc1cc(OC)c(O[C@@H](C)Cc2cc(OC)c(OC)c(OC)c2)c(OC)c1`, the IC50 in assay [3] came to 3.3 µM; in assay [2], 3.1 µM. Moreover, the inhibition entry in assay [1] is “inactive”.

`C=CCc1cc2c(cc1O[C@@H](C)Cc1cc(OC)c(OC)c(OC)c1)OCO2`: the mortality at 4000 µg/mL in assay [4] is at least 80%. Further, in assay [1], the inhibition entry was “inactive”.

As to `C=CCc1ccc(O[C@]23C[C@@H](CC=C)C(=O)C=C2OCO3)c(OC)c1`, the inhibition entry in assay [1] is “inactive”.

Regarding `C=CCC1(C(C)Cc2ccc(O)c(OC)c2)C=C2OCOC2=CC1=O` (stereo not drawn), in assay [1], the inhibition result was “inactive”.

With `C=CC[C@@]12C[C@]3(OCOC3=CC1=O)[C@@H](C)[C@@H]2c1cc(OC)c(OC)c(OC)c1`, the inhibition result in assay [1] is “inactive”.

`C=CC[C@@]12C[C@]3(OCOC3=CC1=O)[C@@H](C)[C@@H]2c1cc(OC)c2c(c1)OCO2`: the inhibition result in assay [1] is “inactive”.

As to `C=CC[C@@]12C[C@]3(OCOC3=CC1=O)[C@@H](C)[C@@H]2c1cc(O)c2c(c1)OCO2`, the IC50 in assay [3] came to 42 µM; in assay [2], 28.4 µM. In addition, the inhibition result in assay [1] is “inactive”.

In the case of `C=CCc1cc(OC)c(O[C@]23C[C@@H](CC=C)C(=O)C=C2OCO3)c(OC)c1`, in assay [1], the inhibition result was “inactive”.
